Assay results from ChEMBL document CHEMBL1140313, “Potent inhibitors of subgenomic hepatitis C virus RNA replication through optimization of indole-N-acetamide allosteric inhibitors of the viral NS5B polymerase” (J Med Chem, 2005).

Legend:
Huh-7 [1] = experiment: Effective concentration required to inhibit replication of subgenomic HCV RNA in HUH-7 cells in the presence of 10% fetal calf serum; format: functional, cell-based; conditions: Homo sapiens
Summary of the method: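 Subgenomic HCV replicon in HUH-7 cells, run in medium with 10% fetal calf serum (a modification of Bartenschlager's method). EC50 was determined only for compounds giving >50% inhibition in an initial screen at a fixed 5 μM. Values are the arithmetic mean ± half-range or standard error of at least two independent determinations, or from a single experiment where noted.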

[2] = biological target: RNA-directed RNA polymerase (Hepacivirus hominis, UniProt O39930); experiment: Inhibitory activity against hepatitis C virus NS5B polymerase enzyme; Range=6-9 nM
Summary of the method: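 Purified ΔC55 NS5B polymerase assayed with heterogenic template RNA. IC50 values come from a single experiment or are arithmetic means of multiple experiments, as footnoted; some were measured in duplicate.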

[3] = Plasma clearance in rat; format: ADME, organism-based; conditions: read-out: Clp
Summary of the method: (§1)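 Sprague-Dawley rats and male beagle dogs, dosed as trifluoroacetate salts (mg/kg; n = 3, some n = 2). Rat vehicle: iv 20% DMSO/[…] with po PEG-400, or iv 20% DMSO/80% saline with po 50% PEG-400/50% H2O. Dog vehicle: iv 20% DMSO/40% PEG-400/40% H2O, po PEG-400. Plasma levels measured by HPLC–MS/MS; noncompartmental analysis; terminal half-life from iv.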

[4] = Oral bioavailability in dog at a dose of 2 mg/kg; format: ADME, organism-based, Canis lupus familiaris; conditions: in vivo; summary of the method: as §1
[5] = Plasma half life following 3 mg/kg iv administration in rat; format: ADME, organism-based; design: dose 3 mg/kg, route intravenous; summary of the method: as §1
[6] = Plasma clearance in dod; format: ADME, organism-based, Canis lupus familiaris; conditions: dog, read-out: Clp; summary of the method: as §1
Huh-7 [7] = experiment: Effective concentration required to inhibit replication of subgenomic HCV RNA in HUH-7 cells in the presence of 50% normal human serum; format: functional, cell-based
Summary of the method: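 Subgenomic HCV replicon in HUH-7 cells run under high-serum conditions with 50% normal human serum in place of 10% fetal calf serum. EC50 values are the arithmetic mean ± half-range or standard error of at least two independent determinations.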

[8] = Plasma half life following 1 mg/kg iv administration in dog; format: ADME, organism-based, Canis lupus familiaris; design: dose 1 mg/kg, route intravenous; summary of the method: as §1
[9] = Plasma clearance after intravenous administration of 1 mg/kg in dog; format: ADME, organism-based, Canis lupus familiaris; design: dose 1 mg/kg, route intravenous; conditions: read-out: Clp; summary of the method: as §1
[10] = Oral bioavailability in rat (dose 3 mg/kg); format: ADME, organism-based; conditions: in vivo; summary of the method: as §1

Chain of RNA-directed RNA polymerase (O39930 whole entry): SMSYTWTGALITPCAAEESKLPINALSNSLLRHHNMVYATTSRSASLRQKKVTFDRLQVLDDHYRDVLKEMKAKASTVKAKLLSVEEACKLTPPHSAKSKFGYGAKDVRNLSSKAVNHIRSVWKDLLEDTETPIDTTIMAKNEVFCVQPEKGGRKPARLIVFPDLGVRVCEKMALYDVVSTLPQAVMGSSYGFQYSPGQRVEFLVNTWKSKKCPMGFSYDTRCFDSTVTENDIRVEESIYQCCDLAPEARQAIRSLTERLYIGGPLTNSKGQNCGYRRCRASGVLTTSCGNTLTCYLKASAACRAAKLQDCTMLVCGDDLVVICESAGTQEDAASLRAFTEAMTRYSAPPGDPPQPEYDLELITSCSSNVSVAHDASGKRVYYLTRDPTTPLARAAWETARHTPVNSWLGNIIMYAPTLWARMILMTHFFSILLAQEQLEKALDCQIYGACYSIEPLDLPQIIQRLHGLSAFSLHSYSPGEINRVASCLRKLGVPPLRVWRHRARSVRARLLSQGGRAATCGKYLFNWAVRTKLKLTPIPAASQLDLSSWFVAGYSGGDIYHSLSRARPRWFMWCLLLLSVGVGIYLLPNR

Q: Which EC50 (Huh-7 [1]) does the source give for CCN(CC)C1CCN(C(=O)Cn2c(-c3ccc(Cl)cc3)c(C3CCCCC3)c3ccc(C(=O)O)cc32)CC1 here?
A: 0.127 µM

Q: What about the IC50 [2] of the same compound?
A: 0.009 µM

Q: And the clearance [3]?
A: 44 mL/min/kg

Q: And the bioavailability [4]?
A: 51%

Q: And the half-life [5]?
A: 3.1 h

Q: What about the clearance [6] of the same compound?
A: 9 mL/min/kg

Q: What about the EC50 (Huh-7 [7]) of the same compound?
A: 0.454 µM

Q: And the half-life [8]?
A: 5 h

Q: And the clearance [9]?
A: 9 mL/min/kg

Q: And the bioavailability [10]?
A: 10%
